Measurements as given in ChEMBL document CHEMBL4808182, “Discovery of the Soluble Guanylate Cyclase Activator Runcaciguat (BAY 1101042)” (J Med Chem, 2021).

Legend:
[1] = Clearance in Wistar rat at 0.3 mg/kg, iv measured up to 24 hrs by LC-MS analysis; assay type: ADME, organism-based; settings: in vivo
Procedure, shortened: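 Rats dosed iv at 0.3 mg/kg; blood clearance determined.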

[2] = Plasma clearance in iv dosed cynomolgus monkey measured up to 24 hrs by LC-MS analysis; assay type: ADME, organism-based, Macaca fascicularis
[3] = Plasma clearance in iv dosed Beagle dog measured up to 24 hrs by LC-MS analysis; assay type: ADME, organism-based, Canis lupus familiaris
[4] = molecular target: T1, Guanylate cyclase soluble subunit alpha-1 (Rattus norvegicus) (UniProt P19686); assay: Activation of recombinant rat sGC alpha1 subunit expressed in CHO cells assessed as induction of [32P-cGMP] formation using alpha-[32P-GTP] as substrate measured after 6 mins by luminescence assay; assay type: cell-based; settings: filed as activator
T1 sequence (whole entry): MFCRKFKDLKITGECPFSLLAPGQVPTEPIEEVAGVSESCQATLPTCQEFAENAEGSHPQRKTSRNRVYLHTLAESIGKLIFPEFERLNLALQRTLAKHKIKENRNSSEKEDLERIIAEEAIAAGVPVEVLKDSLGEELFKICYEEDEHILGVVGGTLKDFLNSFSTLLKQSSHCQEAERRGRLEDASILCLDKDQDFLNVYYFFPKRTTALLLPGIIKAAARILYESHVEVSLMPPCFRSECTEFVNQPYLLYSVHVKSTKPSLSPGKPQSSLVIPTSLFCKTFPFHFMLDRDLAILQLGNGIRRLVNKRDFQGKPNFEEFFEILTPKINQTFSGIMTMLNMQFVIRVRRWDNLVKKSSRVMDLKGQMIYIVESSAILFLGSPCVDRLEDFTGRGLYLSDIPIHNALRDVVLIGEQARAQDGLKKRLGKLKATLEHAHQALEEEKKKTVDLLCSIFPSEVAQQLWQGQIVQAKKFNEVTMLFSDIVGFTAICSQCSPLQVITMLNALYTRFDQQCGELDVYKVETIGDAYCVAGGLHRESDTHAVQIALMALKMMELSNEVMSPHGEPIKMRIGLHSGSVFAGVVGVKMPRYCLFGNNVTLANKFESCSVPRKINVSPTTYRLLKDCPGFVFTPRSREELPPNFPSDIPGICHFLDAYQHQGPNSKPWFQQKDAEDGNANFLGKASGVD

[5] = molecular target: T1, Guanylate cyclase soluble subunit alpha-1 (Rattus norvegicus); assay: Activation of recombinant rat sGC alpha1 subunit expressed in CHO cells assessed as induction of [32P-cGMP] formation by measuring efficacy using alpha-[32P-GTP] as substrate measured after 6 mins by luminescence assay relative to control; assay type: cell-based
[6] = Induction of CYP3A4 in human hepatocytes using phenacetin as substrate incubated for 60 mins by LC-MS/MS analysis; settings: 1 h
[7] = Activation of recombinant rat sGC expressed in CHO cells by luminescence assay; assay type: cell-based
Procedure, shortened: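 Stable CHO reporter cell line overexpressing rat sGC; cGMP formation read as luminescence. EC50 from concentration–response. MEC taken as lowest concentration giving at least threefold increase in basal luminescence.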

[8] = Oral bioavailability in Wistar rat measured up to 24 hrs by LC-MS analysis; assay type: ADME, organism-based; settings: in vivo
[9] = Volume of distribution at steady state in iv dosed Beagle dog measured up to 24 hrs by LC-MS analysis; assay type: ADME, organism-based, Canis lupus familiaris; settings: in vivo, read-out: Vdss
Procedure, shortened: (§1)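 Three animals per species and strain received an intravenous dose. Steady-state volume of distribution (L/kg) was derived from the blood concentration–time profile, alongside blood clearance and terminal half-life.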

[10] = Half life in iv dosed Wistar rat measured up to 24 hrs by LC-MS analysis; assay type: ADME, organism-based; settings: in vivo
[11] = Volume of distribution at steady state in iv dosed Wistar rat measured up to 24 hrs by LC-MS analysis; assay type: ADME, organism-based; settings: in vivo, read-out: Vdss; procedure, shortened: as §1
[12] = Oral bioavailability in Beagle dog measured up to 24 hrs by LC-MS analysis; assay type: ADME, organism-based, Canis lupus familiaris; settings: in vivo
[13] = Half life in iv dosed Beagle dog measured up to 24 hrs by LC-MS analysis; assay type: ADME, organism-based, Canis lupus familiaris; settings: in vivo

C[C@H]([C@H](C(=O)Nc1cccc(CCC(=O)O)c1)c1ccc(CN2N=C(c3ccccc3)OCC2=O)cc1)C(F)(F)F
clearance [1]: 27 mL/min/kg
clearance [2]: 16.7 mL/min/kg
clearance [3]: 23.3 mL/min/kg
MEC [4]: 3 nM

C[C@H]([C@H](C(=O)Nc1cccc(CC2(C(=O)O)CC2)c1)c1ccc(Cl)cc1)C(F)(F)F
Efficacy [5]: 4%
MEC [4]: 20 nM

O=C(O)CCc1cccc(NC(=O)[C@@H](c2ccc(CN3N=C(c4ccccc4)OCC3=O)cc2)C2CCCC2)c1
MEC [4]: 300 nM

CC(C)C(CC(=O)O)c1ccc(Cl)c(NC(=O)[C@H](c2ccc(Cl)cc2)[C@@H](C)C(F)(F)F)c1 (stereo in doubt; 44b) [listing 1 of 2 here]
Activity [6]: < 29 nM
EC50 ([7]; cho): 10 nM

CC(C)(CCCCNC(=O)[C@H](c1ccc(CN2N=C(c3ccccc3)OCC2=O)cc1)C1CCCC1)C(=O)O
MEC [4]: 100 nM

C[C@H]([C@H](C(=O)Nc1cccc(CC2(C(=O)O)CC2)c1Cl)c1ccc(Cl)cc1)C(F)(F)F
Efficacy [5]: 19%
MEC [4]: 100 nM

CCc1ccc([C@@H](C(=O)Nc2cc(C3(CC(=O)O)CC3)ccc2F)[C@@H](C)C(F)(F)F)cc1
Activity [6]: 31 nM
Efficacy ([5]; filed as activator): 43%
EC50 ([7]; CHO): 111 nM
MEC [4]: 10 nM

Cc1c(CCC(=O)O)cccc1NC(=O)[C@H](c1ccc(Cl)cc1)C1CCCC1
clearance [1]: 12.8 mL/min/kg
Efficacy [5]: 19%
EC50 ([7]; CHO): 44 nM
MEC [4]: 200 nM

CC(C)C(CC(=O)O)c1ccc(Cl)c(NC(=O)[C@H](c2ccc(Cl)cc2)[C@@H](C)C(F)(F)F)c1 (stereo in doubt; 44b) [listing 2 of 2 here]
Efficacy ([5]; filed as activator): 47%
MEC [4]: 3 nM

Cc1c(CCC(=O)O)cccc1NC(=O)[C@H](c1ccc(Cl)cc1)[C@@H](C)C(F)(F)F
Efficacy [5]: 18%
MEC [4]: 1000 nM

CC(C)C(CC(=O)O)c1ccc(Cl)c(NC(=O)[C@H](c2ccc(Cl)cc2)[C@@H](C)C(F)(F)F)c1 (stereo in doubt; 44a) [listing 1 of 2 here]
Activity [6]: 10 nM
EC50 ([7]; cho): 28 nM

Cc1ccc(=O)n(Cc2ccc(C(C(=O)Nc3cccc(CCC(=O)O)c3C)C3CCCC3)cc2)n1 (racemic)
MEC [4]: 30 nM

Cc1c(CCC(=O)O)cccc1NC(=O)[C@H](c1ccc(CN2N=C(c3ccccc3)OCC2=O)cc1)C(C)C
MEC [4]: 30 nM

Cc1c(C=C[C@H](c2ccc(CN3N=C(c4ccccc4)OCC3=O)cc2)C2CCCC2)cccc1CCC(=O)O (mixture of isomers)
MEC [4]: 300 nM

O=C(O)CCCCCNC(=O)[C@H](c1ccc(CN2N=C(c3ccccc3)OCC2=O)cc1)C1CCCC1
MEC [4]: 100 nM

CN(C(=O)C(c1ccc(CN2N=C(c3ccccc3)OCC2=O)cc1)C1CCCC1)c1cccc(CCC(=O)O)c1 (stereo not given)
MEC [4]: 10000 nM

CC[C@@H](C)[C@H](C(=O)Nc1cccc(CCC(=O)O)c1C)c1ccc(CN2N=C(c3ccccc3)OCC2=O)cc1
MEC [4]: 1 nM

O=C(O)[C@H]1Cc2cccc(NC(=O)[C@H](c3ccc(CN4N=C(c5ccccc5)OCC4=O)cc3)C3CCCC3)c2C1
MEC [4]: 30 nM

O=C(N[C@@H](CO)c1ccccc1)C(c1ccc(Cn2nc(-c3ccccc3)c3ccccc3c2=O)cc1)C1CCCC1 (stereo not given in full)
MEC [4]: 100 nM

Cc1c(CCC(=O)O)cccc1NC(=O)C(c1ccc(CN2CCOC(c3ccccc3)=N2)cc1)C1CCCC1 (racemic)
MEC [4]: 1000 nM

CC[C@@H](C)[C@H](C(=O)Nc1cccc(CCC(=O)O)c1C)N1CCC(CN2N=C(c3ccccc3)OCC2=O)CC1
MEC [4]: 30 nM

CC(C)(Cc1cccc(NC(=O)[C@H](c2ccc(CN3N=C(c4ccccc4)OCC3=O)cc2)C2CCCC2)c1)C(=O)O
MEC [4]: 30 nM

C[C@H]([C@H](C(=O)Nc1cc(CC2(C(=O)O)CC2)ccc1F)c1ccc(Cl)cc1)C(F)(F)F
Efficacy [5]: 34%
MEC [4]: 0.3 nM

C[C@H]([C@H](C(=O)Nc1cc(CC2(C(=O)O)CC2)ccc1Cl)c1ccc(Cl)cc1)C(F)(F)F
bioavailability [8]: 84%
Vd [9]: 3 L/kg
half-life [10]: 4.3 h
clearance [1]: 7.67 mL/min/kg
clearance [2]: 4 mL/min/kg
Vd [11]: 1.5 L/kg
Efficacy ([5]; filed as activator): 63%
bioavailability [12]: 57%
clearance [3]: 25 mL/min/kg
half-life [13]: 11 h
MEC [4]: 0.3 nM

Cc1c(CCC(=O)O)cccc1C(=O)NC(c1ccc(CN2N=C(c3ccccc3)OCC2=O)cc1)C1CCCC1 (stereo not given)
MEC [4]: 3000 nM

C[C@H]([C@H](C(=O)Nc1ccc(Cl)c(CC2(C(=O)O)CC2)c1)c1ccc(Cl)cc1)C(F)(F)F
Efficacy [5]: 1.2%
MEC [4]: 300 nM

O=C(O)c1ccc(CNC(=O)C(c2ccc(CN3N=C(c4ccccc4)OCC3=O)cc2)C2CCCC2)cc1 (racemic)
MEC [4]: 10 nM

Cc1c(CCC(=O)O)cccc1NC(=O)[C@H](c1ccc(CN2N=C(c3ccccc3)OCC2=O)cc1)[C@@H](C)C(F)(F)F
MEC [4]: 3 nM

O=C(Nc1cccc(CC2(C(=O)O)CC2)c1)[C@H](c1ccc(CN2N=C(c3ccccc3)OCC2=O)cc1)C1CCCC1
clearance [1]: 55 mL/min/kg
clearance [2]: 30 mL/min/kg
clearance [3]: 13.7 mL/min/kg
MEC [4]: 1 nM

Cc1c(CCC(=O)O)cccc1NC(=O)[C@H](c1ccc(Cn2nc(C(F)(F)F)ccc2=O)cc1)C1CCCC1
MEC [4]: 3 nM

C[C@H]([C@H](C(=O)Nc1cc(C2(CC(=O)O)CCC2)ccc1Cl)c1ccc(Cl)cc1)C(F)(F)F
Activity [6]: 256 nM
Efficacy [5]: 37%
EC50 ([7]; CHO): 5 nM
MEC [4]: 1 nM

CCN(C)C(C(=O)Nc1cccc(CCC(=O)O)c1C)c1ccc(CN2N=C(c3ccccc3)OCC2=O)cc1 (stereo not given)
MEC [4]: 300 nM

CC(C)C(CC(=O)O)c1ccc(Cl)c(NC(=O)[C@H](c2ccc(Cl)cc2)[C@@H](C)C(F)(F)F)c1 (stereo in doubt; 44a) [listing 2 of 2 here]
Efficacy ([5]; filed as activator): 58%
MEC [4]: 6.5 nM

CC[C@H](C)[C@H](C(=O)Nc1cccc(CCC(=O)O)c1C)N1CCC(CN2N=C(c3ccccc3)OCC2=O)CC1
MEC [4]: 7 nM

C[C@H]([C@H](C(=O)Nc1cc(C2(CC(=O)O)COC2)ccc1Cl)c1ccc(Cl)cc1)C(F)(F)F
Activity [6]: 2245 nM
Efficacy ([5]; filed as activator): 52%
EC50 ([7]; CHO): 70 nM
MEC [4]: 3 nM

Cc1c(CCC(=O)O)cccc1NC(=O)C(c1ccc(Cn2ncccc2=O)cc1)C1CCCC1 (racemic)
MEC [4]: 1000 nM

Cc1c(CCC(=O)O)cccc1NC(=O)[C@H](c1ccc(Cn2nc(-c3ccccc3)ccc2=O)cc1)C1CCCC1
MEC [4]: 1 nM

O=C(NCCCCC1(C(=O)O)CC1)[C@H](c1ccc(CN2N=C(c3ccccc3)OCC2=O)cc1)C1CCCC1
clearance [1]: 5.17 mL/min/kg
clearance [2]: 23.3 mL/min/kg
clearance [3]: 30 mL/min/kg
MEC [4]: 10 nM

Cc1ccc(CC2(C(=O)O)CC2)cc1NC(=O)[C@H](c1ccc(Cl)cc1)[C@@H](C)C(F)(F)F
Efficacy ([5]; filed as activator): 44%
MEC [4]: 3 nM
